Test system: HEK-293T
Assay: Multiplex assay against HEK293T;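 for Population Tubulin-Different-Phenotype (%): share of the cells with healthy nuclei that show this phenotype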
Assay type: toxicity, cell-based
Details: human
Procedure, shortened: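 Values for tubulin, mitochondrial-mass and membrane-permeability phenotypes are per cents of cells with healthy nuclei. These cells were identified by CellPathfinder machine-learning gating of live cells that had been stained at seeding with Hoechst33342, BioTracker Green Microtubule Cytoskeleton Dye, MitoTracker Red and Annexin V Alexa Fluor 680 and imaged on a CQ1 microscope at 37°C and 5% CO2 after compound addition. The gating first set Hoechst high-intensity objects apart from normal cells, then split normal cells into healthy, pyknosed or fragmented nuclei, and pyknosed cells into mitotic or apoptotic.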

[1] = 12 h, 1 µM, compound concentration 1 uM, replicate 1
[2] = 12 h, 1 µM, compound concentration 1 uM, replicate 2
[3] = 12 h, 10 µM, compound concentration 10 uM, replicate 1
[4] = 12 h, 10 µM, compound concentration 10 uM, replicate 2
[5] = 24 h, 1 µM, compound concentration 1 uM, replicate 1
[6] = 24 h, 1 µM, compound concentration 1 uM, replicate 2
[7] = 24 h, 10 µM, compound concentration 10 uM, replicate 1
[8] = 24 h, 10 µM, compound concentration 10 uM, replicate 2
[9] = 48 h, 1 µM, compound concentration 1 uM, replicate 1
[10] = 48 h, 1 µM, compound concentration 1 uM, replicate 2
[11] = 48 h, 10 µM, compound concentration 10 uM, replicate 1
[12] = 48 h, 10 µM, compound concentration 10 uM, replicate 2

With `Cl.O=c1c2cccn2c2ccccc2n1CCCN1CCC(c2ccc(Cl)cc2)CC1` the “Population Apoptotic (%)” value [1] was 57%, the “Population Fragmented Nuclei (%)” value [1] was 7% and the “Population Healthy Nuclei (%)” value [1] was 47%. For the same compound, the “Population Hoechst High Intensity Objects (%)” value [1] was 10%, the “Population Membrane Permeable-Phenotype (%)” value [1] was 0% and the “Population Mitochondria Different-Phenotype (%)” value [1] was 95%. The “Population Mitotic Cells (%)” value [1] was 42%, the “Population Normal (%)” value [1] was 89% and the “Population Pyknosed Nuclei (%)” value [1] was 44%. The “Population Tubulin-Different-Phenotype (%)” value [1] was 80%, the “Total Cell Count” value [1] was 267 and the “Population Apoptotic (%)” value [2] was 30%. The “Population Fragmented Nuclei (%)” value [2] was 5%, the “Population Healthy Nuclei (%)” value [2] was 38% and the “Population Hoechst High Intensity Objects (%)” value [2] was 5%. For the same compound, the “Population Membrane Permeable-Phenotype (%)” value [2] was 6%, the “Population Mitochondria Different-Phenotype (%)” value [2] was 65% and the “Population Mitotic Cells (%)” value [2] was 69%. The “Population Normal (%)” value [2] was 94%, the “Population Pyknosed Nuclei (%)” value [2] was 56% and the “Population Tubulin-Different-Phenotype (%)” value [2] was 59%. For the same compound, the “Total Cell Count” value [2] was 238, the “Population Apoptotic (%)” value [3] was 86% and the “Population Fragmented Nuclei (%)” value [3] was 8%. For the same compound, the “Population Healthy Nuclei (%)” value [3] was 34%, the “Population Hoechst High Intensity Objects (%)” value [3] was 17% and the “Population Membrane Permeable-Phenotype (%)” value [3] was 5%. For the same compound, the “Population Mitochondria Different-Phenotype (%)” value [3] was 100%, the “Population Mitotic Cells (%)” value [3] was 13% and the “Population Normal (%)” value [3] was 82%. For the same compound, the “Population Pyknosed Nuclei (%)” value [3] was 57%, the “Population Tubulin-Different-Phenotype (%)” value [3] was 94% and the “Total Cell Count” value [3] was 297. The “Population Apoptotic (%)” value [4] was 92%, the “Population Fragmented Nuclei (%)” value [4] was 7% and the “Population Healthy Nuclei (%)” value [4] was 19%. The “Population Hoechst High Intensity Objects (%)” value [4] was 9%, the “Population Mitochondria Different-Phenotype (%)” value [4] was 91% and the “Population Mitotic Cells (%)” value [4] was 7%. The “Population Normal (%)” value [4] was 90%, the “Population Pyknosed Nuclei (%)” value [4] was 72% and the “Population Tubulin-Different-Phenotype (%)” value [4] was 86%. The “Total Cell Count” value [4] was 212, the “Population Apoptotic (%)” value [5] was 53% and the “Population Fragmented Nuclei (%)” value [5] was 7%. The “Population Healthy Nuclei (%)” value [5] was 55%, the “Population Hoechst High Intensity Objects (%)” value [5] was 12% and the “Population Membrane Permeable-Phenotype (%)” value [5] was 1%. The “Population Mitochondria Different-Phenotype (%)” value [5] was 93%, the “Population Mitotic Cells (%)” value [5] was 46% and the “Population Normal (%)” value [5] was 87%. The “Population Pyknosed Nuclei (%)” value [5] was 37%, the “Population Tubulin-Different-Phenotype (%)” value [5] was 73% and the “Total Cell Count” value [5] was 278. The “Population Apoptotic (%)” value [6] was 38%, the “Population Fragmented Nuclei (%)” value [6] was 5% and the “Population Healthy Nuclei (%)” value [6] was 56%. For the same compound, the “Population Hoechst High Intensity Objects (%)” value [6] was 4%, the “Population Membrane Permeable-Phenotype (%)” value [6] was 4% and the “Population Mitochondria Different-Phenotype (%)” value [6] was 75%. For the same compound, the “Population Mitotic Cells (%)” value [6] was 61%, the “Population Normal (%)” value [6] was 95% and the “Population Pyknosed Nuclei (%)” value [6] was 38%. The “Population Tubulin-Different-Phenotype (%)” value [6] was 65%, the “Total Cell Count” value [6] was 296 and the “Population Apoptotic (%)” value [7] was 84%. The “Population Fragmented Nuclei (%)” value [7] was 13%, the “Population Healthy Nuclei (%)” value [7] was 36% and the “Population Hoechst High Intensity Objects (%)” value [7] was 27%. The “Population Membrane Permeable-Phenotype (%)” value [7] was 6%, the “Population Mitochondria Different-Phenotype (%)” value [7] was 100% and the “Population Mitotic Cells (%)” value [7] was 15%. The “Population Normal (%)” value [7] was 72%, the “Population Pyknosed Nuclei (%)” value [7] was 50% and the “Population Tubulin-Different-Phenotype (%)” value [7] was 88%. The “Total Cell Count” value [7] was 286, the “Population Apoptotic (%)” value [8] was 98% and the “Population Fragmented Nuclei (%)” value [8] was 7%. The “Population Healthy Nuclei (%)” value [8] was 34%, the “Population Hoechst High Intensity Objects (%)” value [8] was 16% and the “Population Membrane Permeable-Phenotype (%)” value [8] was 3%. For the same compound, the “Population Mitochondria Different-Phenotype (%)” value [8] was 96%, the “Population Mitotic Cells (%)” value [8] was 1% and the “Population Normal (%)” value [8] was 83%. For the same compound, the “Population Pyknosed Nuclei (%)” value [8] was 58%, the “Population Tubulin-Different-Phenotype (%)” value [8] was 67% and the “Total Cell Count” value [8] was 206. The “Population Apoptotic (%)” value [9] was 43%, the “Population Healthy Nuclei (%)” value [9] was 77% and the “Population Hoechst High Intensity Objects (%)” value [9] was 7%. The “Population Membrane Permeable-Phenotype (%)” value [9] was 2%, the “Population Mitochondria Different-Phenotype (%)” value [9] was 63% and the “Population Mitotic Cells (%)” value [9] was 56%. The “Population Normal (%)” value [9] was 92%, the “Population Pyknosed Nuclei (%)” value [9] was 15% and the “Population Tubulin-Different-Phenotype (%)” value [9] was 59%. For the same compound, the “Total Cell Count” value [9] was 453, the “Population Apoptotic (%)” value [10] was 31% and the “Population Fragmented Nuclei (%)” value [10] was 7%. For the same compound, the “Population Healthy Nuclei (%)” value [10] was 70%, the “Population Hoechst High Intensity Objects (%)” value [10] was 5% and the “Population Membrane Permeable-Phenotype (%)” value [10] was 3%. The “Population Mitochondria Different-Phenotype (%)” value [10] was 32%, the “Population Mitotic Cells (%)” value [10] was 68% and the “Population Normal (%)” value [10] was 94%. The “Population Pyknosed Nuclei (%)” value [10] was 22%, the “Population Tubulin-Different-Phenotype (%)” value [10] was 54% and the “Total Cell Count” value [10] was 461. For the same compound, the “Population Apoptotic (%)” value [11] was 82%, the “Population Fragmented Nuclei (%)” value [11] was 15% and the “Population Healthy Nuclei (%)” value [11] was 35%. The “Population Hoechst High Intensity Objects (%)” value [11] was 38%, the “Population Membrane Permeable-Phenotype (%)” value [11] was 2% and the “Population Mitochondria Different-Phenotype (%)” value [11] was 97%. For the same compound, the “Population Mitotic Cells (%)” value [11] was 17%, the “Population Normal (%)” value [11] was 61% and the “Population Pyknosed Nuclei (%)” value [11] was 48%. The “Population Tubulin-Different-Phenotype (%)” value [11] was 79%, the “Total Cell Count” value [11] was 311 and the “Population Apoptotic (%)” value [12] was 98%. The “Population Fragmented Nuclei (%)” value [12] was 13%, the “Population Healthy Nuclei (%)” value [12] was 42% and the “Population Hoechst High Intensity Objects (%)” value [12] was 30%. The “Population Membrane Permeable-Phenotype (%)” value [12] was 3%, the “Population Mitochondria Different-Phenotype (%)” value [12] was 98% and the “Population Mitotic Cells (%)” value [12] was 1%. The “Population Normal (%)” value [12] was 69%, the “Population Pyknosed Nuclei (%)” value [12] was 43% and the “Population Tubulin-Different-Phenotype (%)” value [12] was 64%. For the same compound, the “Total Cell Count” value [12] was 191.

Source: ChEMBL document CHEMBL4689842, “EUbOPEN Chemogenomics Library wave 1” (2021)
